# Vif imaging: inhibitors of HIV Vif | HEK293T cells, Vif self-association by quenched fluorescence, imaging, 24 h | inhibition, % at 7.49 µM | 0.35% of 340,000 active | AID 602346; in the data active = inhibition above about 50%, passing the limit was not always enough; inconclusive = no clear call, values can overlap the other calls; inactive = below about 31%
# SR-BI DiI inh: blocks mouse SR-BI lipid uptake from DiI-HDL; ldlA[mSR-BI] CHO cells, DiI-HDL uptake fluorescence, 3 h; inhibition, % at 12.5 µM; 0.96% of 320,000 active; AID 488896;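 active = mean replicate inhibition of at least 70% and a set share of replicates each scoring 70 or more; inconclusive = meets just one of the two criteria; inactive = fails both criteria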;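 also: 0% = median of neutral control wells and 100% = median of positive control wells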
# Target sequence (Q61009 whole entry, looked up): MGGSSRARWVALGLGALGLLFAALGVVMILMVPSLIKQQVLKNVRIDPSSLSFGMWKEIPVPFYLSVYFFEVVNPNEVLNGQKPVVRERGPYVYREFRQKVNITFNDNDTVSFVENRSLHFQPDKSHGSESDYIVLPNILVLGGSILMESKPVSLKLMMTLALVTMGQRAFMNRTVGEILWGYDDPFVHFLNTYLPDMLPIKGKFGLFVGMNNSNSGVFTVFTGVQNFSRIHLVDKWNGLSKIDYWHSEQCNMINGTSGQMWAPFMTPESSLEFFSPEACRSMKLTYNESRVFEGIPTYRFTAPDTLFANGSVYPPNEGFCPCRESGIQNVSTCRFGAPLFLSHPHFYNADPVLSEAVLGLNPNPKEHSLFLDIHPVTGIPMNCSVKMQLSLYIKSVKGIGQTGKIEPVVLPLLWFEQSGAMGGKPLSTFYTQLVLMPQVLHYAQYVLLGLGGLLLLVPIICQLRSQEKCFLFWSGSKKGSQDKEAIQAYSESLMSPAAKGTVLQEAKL
# SR-BI DiI-HDL act: SR-BI HDL lipid transfer activation; CHO ldlA[mSR-BI] cells, DiI-HDL uptake fluorescence, 3 h; 100 = double the neutral-control signal; activation, % at 12.5 µM; 0.096% of 320,000 active;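 active = mean replicate activation of at least 60% and every replicate at or above 60%; inconclusive = mean or all-replicate condition met, but not both; inactive = mean below 60% and not all replicates reaching 60%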;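 also: 0% = median plate neutral-control signal and 100% = twice that signal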
#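 Material: SR-BI-overexpressing, LDLR-lacking CHO cells; schedule: compound exposure 3 h, 37 °C; reagent: DiI-labelled HDL at 10 µg/mL final; technique: bottom-read fluorescence, 550/595 nm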
# H9c2 TAG inh: inhibitors of triacylglycerol accumulation | H9c2 cells, Nile Red lipid (TAG) fluorescence; cells loaded with 200 µM oleic acid | inhibition, % at 12.5 µM | 0.66% of 230,000 active;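 active = pattern-corrected inhibition of lipid staining of at least 50% with the nuclear-stain viability signal not falling by more than 50%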;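 also: 0% = DMSO wells and 100% = triacsin C control wells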
# SMARCA2 activ: activators of SMARCA2 function | MG213 cells, MMTV-luciferase reporter, dexamethasone, overnight | 1% of 370,000 active | activation, % at 9.1 µM | AID 652017; in the data active = activation above about 7.8%;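 also: 0% = vehicle wells and 100% = reference activator wells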
# * = called active by the depositor; ? = inconclusive; · = no result shown; ! = not confirmed by another sample. A selection: hits, their analogues and other compounds. The true share with any hit is near 2.5%.
SMILES,Vif imaging,SR-BI DiI inh,SR-BI DiI-HDL act,H9c2 TAG inh,SMARCA2 activ
Cc1cccc2c1-c1sc(C(=O)Nc3cccc([N+](=O)[O-])c3C)cc1CO2,1,73*,-73,·,-2
Cc1nnc(SCCn2c(N(C)Cc3ccccc3)nc3c2c(=O)[nH]c(=O)n3C)s1,62*,-20,20,-10,-1
Oc1c(N=Nc2ccccn2)ccc2ccccc12,3,134*,-134,70*,-2
CCOC(=O)C1(Cc2cccc(F)c2)CCN(Cc2cnn(CC)c2)CC1,-7,-4,4,-2,-1
COc1ccc(CNC(=O)c2c(C)oc3c2C(=O)c2ccccc2C3=O)cc1,7,-21,21,101*,-6
COc1ccccc1C1CC(c2ccc(Br)cc2)=NN1C(=O)c1cccnc1 (stereo unspecified),1,74*,-74,·,-4
C[C@@H]1CN(Cc2nnnn2CC(=O)NCCCn2cccn2)C[C@H](C)O1,16,·,·,9,7.9*
O=C(O)c1ccc(N/N=C/c2ccc(-c3cccc(Cl)c3)o2)cc1,-7,18,-18,84*,6
COC(=O)[C@H](C(C)C)N(CCc1cn(CC2CCCCC2)nn1)S(=O)(=O)c1ccc(F)cc1Br,·,·,·,·,-1
COc1ccc(CN(CCN2CCOCC2)C(=O)c2cccc(F)c2F)cc1OC,·,·,·,·,-2
Cc1[nH]c2ccccc2c1/C=N/Nc1ccc([N+](=O)[O-])cc1S(=O)(=O)Nc1ccc(Cl)cc1,0,83*,-83,·,-3
CC(=O)c1ccc(NC(=O)c2ccc(C)c(S(=O)(=O)N3CCOCC3)c2)cc1,-6,85*,-85,·,-1
O=C(OCc1cccc(Cl)c1)c1cc([N+](=O)[O-])ccc1N1CCOCC1,0,55,-55,1,-2
CC(C)OC(=O)N(C)C[C@@H]1OCc2cn(nn2)CCCC(=O)N([C@@H](C)CO)C[C@H]1C,·,·,·,-22,-2
O=C1c2cccc3c([N+](=O)[O-])ccc(c23)C(=O)N1c1nccs1,67*,-42,42,·,-10
COc1ccc(CNC(=O)c2cc(-c3ccccc3)c(N3CCOCC3)s2)cc1OC,·,·,·,·,7
c1ccc(-c2nnc(-c3ccccc3)c(-c3c[nH]c4ccccc34)n2)cc1,·,76*,-76,30,2
NC(=O)C1=C(N=C2CCCCC2)CCCC1,65*,3,-3,-15,-2
CCSc1nc(-c2cccs2)nc2ccccc12,7,16,-16,2,0
CCc1nc2ccc(C(=O)NCCN3CCNC3=O)cn2c1N(CC)CCOC,13,·,·,-1,-3
Cc1nnc2ccc(-c3cccc(NS(=O)(=O)c4cc(F)ccc4F)c3)nn12,71*,23,-23,8,-3
COc1ccccc1C(=O)NNC1=C(C(=O)C(F)(F)F)CCC1,9,8,-8,·,3
Cc1ccc(C(=O)NCC(=O)N2CCN(S(=O)(=O)c3cccs3)CC2)s1,1,-16,16,17,5
CCC(C)NC(=O)CSc1nnc(-c2cc(OC)c(OC)c(OC)c2)o1 (stereo unspecified),·,·,·,·,-4
COC(=O)c1nn(-c2ccccc2)c(-c2ccccc2)c1C(=O)c1ccccc1,50*,6,-6,-10,3
SMILES,Vif imaging,SR-BI DiI inh,SR-BI DiI-HDL act,H9c2 TAG inh,SMARCA2 activ
CC(C)C[C@H]1COc2cc(Br)ccc2S(=O)(=O)N1Cc1ccc(Cl)cc1,·,·,·,·,2
O=Nc1ccc(Cl)cn1,·,·,·,·,6
COc1ccc(NC(=S)NNc2ccc([N+](=O)[O-])cc2S(=O)(=O)Nc2ccc(C)cc2C)cc1,0,77*,-77,·,-3
Cc1cccc(C(=O)NCCC(=O)NCc2ccccc2Cl)c1,54*,-5,5,11,-4
CCCCCCCCN1C(=O)[C@@H](CC(=O)N2CCOCC2)C[C@@]2(C(=O)OC)C1=C[C@H](C(C)(C)C)O[C@@H]2C,·,·,·,·,-8
COc1ccc(/C=C(/C#N)C(=O)Nc2ccccc2C)cc1C(=O)O,-2,-7,7,·,-2
OCC1OC(n2cnc3c(NCc4ccco4)ncnc32)C(O)C1O (stereo unspecified),54*,-14,14,85,1
Cc1cc(C)c(O)c(CN(C)Cc2cc(Cl)cc(Cl)c2O)c1,-1,112*,-112,6,-1
C#CCN1CC(N(C)CCO)CS1(=O)=O (stereo unspecified),·,·,·,·,0
O=C(Nc1ccccc1N1CCOCC1)c1ccc(N2CCOCC2)c([N+](=O)[O-])c1,0,·,·,12,-3
Nc1[nH]c(C(=O)c2ccc(Br)cc2)c(-c2ccncc2)c1C(=O)c1ccccc1,·,·,·,·,-1
CC(=O)Oc1ccc(C(=O)Nc2ccccc2C(=O)NCC(C)C)cc1,-2,74*,-74,·,-3
O=[N+]([O-])c1ccc2c(c1)CO[C@]21O[C@H](CCO)C[C@H](O)[C@H]1O,·,·,·,·,-2
CNC(=S)Nc1ccc(-c2nc3ccc(C)cc3s2)cc1,-6,69,-69,16,5
CCn1c(SCC(=O)c2ccc3c(c2)Cc2ccccc2-3)nnc1-c1ccc(N)cc1,6,77*,-77,·,-3
N#CC(c1c(Cl)cccc1N1CCCCC1)N1CCCCC1 (stereo unspecified),·,·,·,·,-1
COc1cc(N/N=C(\C)c2ccc(N)cc2)nc(-c2ccccc2)n1,1,79*,-79,-7,3
O=c1c2c3c(sc2nc(NCCO)n1-c1ccccc1)CCCC3,-1,13,-13,·,-1
COc1ccc(CCN=Cc2c(C)[nH]n(-c3ccc([N+](=O)[O-])cc3)c2=O)cc1OC,·,-8,8,-5,-1
Cc1ccccc1Cn1cc(COC(=O)NCCc2c[nH]c3ccccc23)nn1,·,·,·,·,2
CC(=O)Nc1ccc(Nc2cc(C)nc3c(-c4ccc(Cl)cc4)c(C)nn23)cc1,?,45,-45,13,7.9*
Cc1ccc(NC(=O)CCC(=O)NNC(=O)NC2CCCCC2)c(C)c1,79*,-15,15,-2,-2
O=C(Nc1ccc(S(=O)(=O)N2CCOCC2)cc1)c1cccs1,26,-16,16,-24,-3
COc1ccc(-c2sc3cc4c(cc3c2C#CC2(O)CCCCC2)OCO4)cc1,-6,66,-66,13,1
N=C1N(C(=O)OCc2ccccc2)/C(=C\C2=CCCCC2)C(Cc2ccccc2)N1Cc1ccccc1 (stereo unspecified),·,·,·,·,-3
CC1CCc2c(sc(NC(=O)c3cccn3C)c2C(N)=O)C1 (stereo unspecified),-12,81*,-81,0,4
NC(=NCCCCCCN=C(N)/N=C(\N)Nc1ccc(Cl)cc1)/N=C(\N)Nc1ccc(Cl)cc1,6,-92,92*!,-5,-3

# Screening data as filed in PubChem BioAssay.
